ChEMBL document CHEMBL1123192 (J Med Chem, 1986)

Columns and labels:
[1] = biological target: T1, Adrenergic receptor alpha-2 (Rattus norvegicus, UniProt P22086+P19328+P22909); test: The compound was evaluated for the antagonistic activity against alpha-2 adrenergic receptor.; type: functional
T1 sequence (P22086 whole entry): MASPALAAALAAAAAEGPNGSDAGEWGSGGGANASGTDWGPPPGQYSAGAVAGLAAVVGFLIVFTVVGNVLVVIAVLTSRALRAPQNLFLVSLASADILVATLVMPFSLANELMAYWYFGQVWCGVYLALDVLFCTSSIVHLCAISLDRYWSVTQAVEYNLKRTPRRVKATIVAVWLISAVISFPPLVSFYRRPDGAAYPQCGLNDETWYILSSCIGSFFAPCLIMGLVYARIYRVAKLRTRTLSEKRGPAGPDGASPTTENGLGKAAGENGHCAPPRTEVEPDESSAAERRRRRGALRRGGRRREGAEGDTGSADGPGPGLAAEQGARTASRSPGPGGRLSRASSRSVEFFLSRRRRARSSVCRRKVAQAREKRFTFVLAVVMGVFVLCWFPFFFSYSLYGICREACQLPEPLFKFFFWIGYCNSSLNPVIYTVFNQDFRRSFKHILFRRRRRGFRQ
T1 sequence (P19328 whole entry): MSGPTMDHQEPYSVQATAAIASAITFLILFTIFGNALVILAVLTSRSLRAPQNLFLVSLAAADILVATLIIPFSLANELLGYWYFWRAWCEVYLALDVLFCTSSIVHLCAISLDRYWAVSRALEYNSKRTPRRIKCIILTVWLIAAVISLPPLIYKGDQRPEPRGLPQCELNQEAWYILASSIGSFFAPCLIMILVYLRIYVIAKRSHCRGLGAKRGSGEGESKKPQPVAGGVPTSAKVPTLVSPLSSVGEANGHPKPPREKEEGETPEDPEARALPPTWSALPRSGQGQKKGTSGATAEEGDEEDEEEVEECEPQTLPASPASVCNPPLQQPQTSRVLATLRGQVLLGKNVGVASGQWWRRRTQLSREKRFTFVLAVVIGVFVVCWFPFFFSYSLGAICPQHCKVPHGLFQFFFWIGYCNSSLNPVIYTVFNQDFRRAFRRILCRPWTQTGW
T1 sequence (P22909 whole entry): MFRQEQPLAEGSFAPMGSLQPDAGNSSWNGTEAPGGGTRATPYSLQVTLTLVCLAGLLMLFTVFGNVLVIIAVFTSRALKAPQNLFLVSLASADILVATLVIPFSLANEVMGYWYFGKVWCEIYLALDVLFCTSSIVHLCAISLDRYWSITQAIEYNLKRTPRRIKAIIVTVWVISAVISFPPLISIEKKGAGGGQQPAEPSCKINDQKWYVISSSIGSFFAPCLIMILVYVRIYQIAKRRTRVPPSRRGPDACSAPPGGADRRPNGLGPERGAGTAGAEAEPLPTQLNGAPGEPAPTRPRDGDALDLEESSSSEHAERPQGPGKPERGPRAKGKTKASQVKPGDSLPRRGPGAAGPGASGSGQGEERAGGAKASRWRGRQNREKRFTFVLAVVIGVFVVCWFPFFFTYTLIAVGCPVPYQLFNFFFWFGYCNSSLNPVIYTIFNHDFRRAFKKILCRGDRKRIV

[2] = biological target: Beta-1 adrenergic receptor (Cavia porcellus, UniProt B0FL73); test: The compound was evaluated for the antagonistic activity against beta-1 adrenergic receptor; type: functional; conditions: read-out: pA2 (converted)
Chain of Beta-1 adrenergic receptor (B0FL73 whole entry): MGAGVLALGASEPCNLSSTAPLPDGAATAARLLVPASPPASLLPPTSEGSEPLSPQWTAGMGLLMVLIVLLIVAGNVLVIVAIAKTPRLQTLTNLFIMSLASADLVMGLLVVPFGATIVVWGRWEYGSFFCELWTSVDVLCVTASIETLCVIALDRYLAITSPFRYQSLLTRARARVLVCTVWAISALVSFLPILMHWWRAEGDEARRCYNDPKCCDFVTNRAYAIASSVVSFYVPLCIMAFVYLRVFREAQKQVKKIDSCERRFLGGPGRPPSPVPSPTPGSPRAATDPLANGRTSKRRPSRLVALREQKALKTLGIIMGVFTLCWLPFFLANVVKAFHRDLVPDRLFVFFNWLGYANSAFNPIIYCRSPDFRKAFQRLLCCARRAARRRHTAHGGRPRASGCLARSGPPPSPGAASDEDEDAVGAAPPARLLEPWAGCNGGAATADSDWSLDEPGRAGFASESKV
Procedure, shortened: (§1)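 Isolated tissue suited to each receptor test, held in 10-mL organ baths of Krebs-Henseleit solution at 37 °C and gassed with 95% O2/5% CO2. Antagonism was judged by how several concentrations of test agent altered a cumulative concentration-response curve to a receptor-specific agonist.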

Cavia porcellus = organism: Cavia porcellus; test: Beta-2-adrenoceptor ISA (intrinsic sympathomimetic activity)was measured as relaxant effect against a PGF2-alpha contracted guinea pig trachea at 3x10E -7 M; type: functional
Rattus norvegicus [3] = test: Maximal change in heart rate (HR) measured as % change from pretreatment value at dose of 100 mg/kg in SHR; type: functional
Procedure, shortened: (§2)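 Spontaneously hypertensive rats; test agent dissolved or dispersed in 0.5% methylcellulose and given by gastric gavage at 5 mL/kg after a 1-h equilibration. Doses ranged from 1 to 100 mg/kg, with 4–8 animals per dose. MABP and HR were monitored for 4 h. Pretreatment values and maximal % change were recorded, and maximal changes were compared with vehicle by Dunnett's t test.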

Rattus norvegicus [4] = test: Maximal change in heart rate (HR) measured as % change from pretreatment value at dose of 10 mg/kg in SHR; type: functional; procedure, shortened: as §2
Rattus norvegicus [5] = test: Maximal change in heart rate (HR) measured as % change from pretreatment value at dose of 1 mg/kg in SHR; type: functional; procedure, shortened: as §2
Rattus norvegicus [6] = test: Maximal change in heart rate (HR) measured as % change from pretreatment value at dose of 2.5 mg/kg; type: functional; procedure, shortened: as §2
Rattus norvegicus [7] = test: Maximal change in heart rate (HR) measured as % change from pretreatment value at dose of 5 mg/kg; type: functional; procedure, shortened: as §2
Rattus norvegicus [8] = test: Maximal change in mean arterial blood pressure (MABP) measured as % change from pretreatment value at dose of 100 mg/kg in SHR; type: functional; procedure, shortened: as §2
Rattus norvegicus [9] = test: Maximal change in mean arterial blood pressure (MABP) measured as % change from pretreatment value at dose of 10 mg/kg in SHR; type: functional; procedure, shortened: as §2
Rattus norvegicus [10] = test: Maximal change in mean arterial blood pressure (MABP) measured as % change from pretreatment value at dose of 1 mg/kg in SHR; type: functional; procedure, shortened: as §2
Rattus norvegicus [11] = test: Maximal change in mean arterial blood pressure (MABP) measured as % change from pretreatment value at dose of 2.5 mg/kg in SHR; type: functional; procedure, shortened: as §2
Rattus norvegicus [12] = test: Maximal change in mean arterial blood pressure (MABP) measured as % change from pretreatment value at dose of 25 mg/kg in SHR; type: functional; procedure, shortened: as §2
Rattus norvegicus [13] = test: Maximal change in mean arterial blood pressure (MABP) measured as % change from pretreatment value at dose of 5 mg/kg in SHR; type: functional; procedure, shortened: as §2
Rattus norvegicus [14] = test: Maximal change in heart rate (HR) measured as pretreatment value at dose of 25 mg/kg in SHR; type: functional; procedure, shortened: as §2
Rattus norvegicus [15] = test: Maximal change in heart rate (HR) measured as pretreatment value at dose of 5 mg/kg in SHR; type: functional; procedure, shortened: as §2
Rattus norvegicus [16] = test: Maximal change in heart rate (HR) measured as pretreatment value at dose of 100 mg/kg in SHR; type: functional; procedure, shortened: as §2
Rattus norvegicus [17] = test: Maximal change in heart rate (HR) measured as pretreatment value at dose of 10 mg/kg in SHR; type: functional; procedure, shortened: as §2
Rattus norvegicus [18] = test: Maximal change in heart rate (HR) measured as pretreatment value at dose of 1 mg/kg in SHR; type: functional; procedure, shortened: as §2
Rattus norvegicus [19] = test: Maximal change in heart rate (HR) measured as pretreatment value at dose of 2.5 mg/kg in SHR; type: functional; procedure, shortened: as §2
Rattus norvegicus [20] = test: Maximal change in mean arterial blood pressure (MABP) measured as pretreatment value at dose of 100 mg/kg in SHR; type: functional; procedure, shortened: as §2
Rattus norvegicus [21] = test: Maximal change in mean arterial blood pressure (MABP) measured as pretreatment value at dose of 10 mg/kg in SHR; type: functional; procedure, shortened: as §2
Rattus norvegicus [22] = test: Maximal change in mean arterial blood pressure (MABP) measured as pretreatment value at dose of 1 mg/kg in SHR; type: functional; procedure, shortened: as §2
Rattus norvegicus [23] = test: Maximal change in mean arterial blood pressure (MABP) measured as pretreatment value at dose of 2.5 mg/kg in SHR; type: functional; procedure, shortened: as §2
Rattus norvegicus [24] = test: Maximal change in mean arterial blood pressure (MABP) measured as pretreatment value at dose of 25 mg/kg in SHR; type: functional; procedure, shortened: as §2
Rattus norvegicus [25] = test: Maximal change in mean arterial blood pressure (MABP) measured as pretreatment value at dose of 5 mg/kg in SHR; type: functional; procedure, shortened: as §2
[26] = biological target: Beta-2 adrenergic receptor (Cavia porcellus, UniProt Q8K4Z4); test: The compound was evaluated for the antagonistic activity against beta-2 adrenergic receptor.; type: functional; conditions: read-out: pA2 (converted); procedure, shortened: as §1
Chain of Beta-2 adrenergic receptor (Q8K4Z4 whole entry): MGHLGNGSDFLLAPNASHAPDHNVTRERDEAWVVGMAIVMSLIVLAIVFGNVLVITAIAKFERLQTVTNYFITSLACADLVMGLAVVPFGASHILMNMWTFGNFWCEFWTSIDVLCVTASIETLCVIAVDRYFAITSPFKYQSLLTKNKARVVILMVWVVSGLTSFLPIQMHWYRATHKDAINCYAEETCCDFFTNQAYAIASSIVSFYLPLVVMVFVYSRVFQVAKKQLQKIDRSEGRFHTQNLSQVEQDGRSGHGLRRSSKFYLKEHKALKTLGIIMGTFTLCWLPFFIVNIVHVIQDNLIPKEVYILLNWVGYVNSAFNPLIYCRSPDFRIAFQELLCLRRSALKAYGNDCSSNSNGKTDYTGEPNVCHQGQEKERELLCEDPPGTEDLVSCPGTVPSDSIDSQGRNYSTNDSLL

Rattus norvegicus [27] = test: Maximal change in heart rate (HR) measured as % change from pretreatment value at dose of 25 mg/kg; type: functional; procedure, shortened: as §2
[28] = biological target: Alpha-1 adrenergic receptor; test: The compound was evaluated for the antagonistic activity against alpha-1 adrenergic receptor.; conditions: read-out: pA2 (converted)

CC(CCc1ccccc1)NCC(O)c1cc(C(N)=O)c2[nH]ccc2c1 (centres undefined)
pA2 [1]: 5.4
Kb [2]: 39.8 nM
Change (Cavia porcellus): 89%
Change (Rattus norvegicus [3]): -26%
Change (Rattus norvegicus [4]): -15%
Change (Rattus norvegicus [5]): -3%
Change (Rattus norvegicus [6]): -10%
Change (Rattus norvegicus [7]): -12%
Change (Rattus norvegicus [8]): -45%
Change (Rattus norvegicus [9]): -40%
Change (Rattus norvegicus [10]): -9%
Change (Rattus norvegicus [11]): -25%
Change (Rattus norvegicus [12]): -47%
Change (Rattus norvegicus [13]): -32%
HR (Rattus norvegicus [14]): 426 beats min-1
HR (Rattus norvegicus [15]): 439 beats min-1
HR (Rattus norvegicus [16]): 425 beats min-1
HR (Rattus norvegicus [17]): 430 beats min-1
HR (Rattus norvegicus [18]): 442 beats min-1
HR (Rattus norvegicus [19]): 419 beats min-1
MABP (Rattus norvegicus [20]): 178 mmHg
MABP (Rattus norvegicus [21]): 166 mmHg
MABP (Rattus norvegicus [22]): 171 mmHg
MABP (Rattus norvegicus [23]): 176 mmHg
MABP (Rattus norvegicus [24]): 183 mmHg
MABP (Rattus norvegicus [25]): 176 mmHg
Kb [26]: 50.1 nM
Change (Rattus norvegicus [27]): -18%
Kb [28]: 251 nM
